From ChEMBL document CHEMBL4680156, “Discovery of novel pyrido-pyrrolidine hybrid compounds as alpha-glucosidase inhibitors and alternative agent for control of type 1 diabetes” (Eur J Med Chem, 2020)
Activity calls are given as the source filed them. The rule behind the calls is not given here.

Legend:
Alpha-mannosidase = molecular target: T1, Alpha-mannosidase (Canavalia ensiformis, UniProt C0HJB3); test: Inhibition of jack bean alpha-mannosidase using […] as substrate incubated for 10 mins by spectrophotometric method
T1 sequence (C0HJB3 whole entry): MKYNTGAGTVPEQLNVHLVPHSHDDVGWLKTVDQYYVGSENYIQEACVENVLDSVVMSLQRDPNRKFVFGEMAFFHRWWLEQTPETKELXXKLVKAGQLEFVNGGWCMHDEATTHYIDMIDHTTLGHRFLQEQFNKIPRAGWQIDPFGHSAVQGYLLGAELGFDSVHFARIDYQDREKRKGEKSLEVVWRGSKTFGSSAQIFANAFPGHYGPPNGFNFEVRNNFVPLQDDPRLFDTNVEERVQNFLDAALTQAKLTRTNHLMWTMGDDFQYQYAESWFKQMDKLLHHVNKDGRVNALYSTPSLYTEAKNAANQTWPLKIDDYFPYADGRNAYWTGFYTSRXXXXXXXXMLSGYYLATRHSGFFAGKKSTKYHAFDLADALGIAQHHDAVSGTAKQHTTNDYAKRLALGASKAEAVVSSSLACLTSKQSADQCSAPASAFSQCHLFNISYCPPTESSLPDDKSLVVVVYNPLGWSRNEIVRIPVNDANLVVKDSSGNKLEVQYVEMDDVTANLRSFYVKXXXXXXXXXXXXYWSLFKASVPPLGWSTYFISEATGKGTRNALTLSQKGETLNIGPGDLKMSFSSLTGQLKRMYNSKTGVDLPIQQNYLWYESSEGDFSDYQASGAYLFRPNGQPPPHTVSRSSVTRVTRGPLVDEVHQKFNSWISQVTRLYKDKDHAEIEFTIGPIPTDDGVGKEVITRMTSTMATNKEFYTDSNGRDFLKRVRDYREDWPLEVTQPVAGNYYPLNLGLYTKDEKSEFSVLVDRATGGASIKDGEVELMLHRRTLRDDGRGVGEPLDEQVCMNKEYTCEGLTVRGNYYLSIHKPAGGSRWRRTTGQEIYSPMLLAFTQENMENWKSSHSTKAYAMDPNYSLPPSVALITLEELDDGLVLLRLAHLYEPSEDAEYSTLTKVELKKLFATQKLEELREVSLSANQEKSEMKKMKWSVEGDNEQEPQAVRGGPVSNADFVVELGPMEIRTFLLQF

[1] = Competitive inhibition of Saccharomyces cerevisiae alpha-glucosidase using PNPG as substrate incubated for 10 mins by Lineweaver-Burk plot analysis
Summary of the method: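 Yeast α-glucosidase kinetics used pNPG at 1, 2, 3, 4 and 5 mM without inhibitor or with inhibitor at 2 and 10 μM, at 37 °C. Absorbance read at 420 nm. Mode of inhibition came from Km/Vmax changes on Lineweaver–Burk double-reciprocal plots; Ki derived […].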

Saccharomyces cerevisiae [2] = test: Binding affinity to Saccharomyces cerevisiae alpha-glucosidase assessed as protein with alpha-helical structure at 0.64 ug/ml by CD spectroscopic method (reference value: 5.3%); settings: dose 0.64 µg/ml
Summary of the method: (§1)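 Compound was added at different concentrations to yeast α-glucosidase (30 U/ml). CD spectra were taken with 3 accumulations (negative bands at 209 and 222 nm). α-Helix and β-sheet content were estimated with secondary-structure estimation software.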

Saccharomyces cerevisiae [3] = test: Binding affinity to Saccharomyces cerevisiae alpha-glucosidase assessed as protein with beta-sheet structure at 0.64 ug/ml by CD spectroscopic method (reference value: 68%); settings: dose 0.64 µg/ml; summary of the method: as §1
[4] = Stability in rat liver microsomes assessed as CYP450-mediated drug degradation by measuring proportion of compound metabolised at 1 uM up to 60 mins in presence of NADPH by LC-MS/MS analysis; assay type: ADME; settings: read-out: Drug degradation
Summary of the method: (§2)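 Liver microsomes (1.0 mg protein/mL) were incubated with compound at 1 μM; reactions were started with 1 mM NADPH. No-NADPH incubations (0 and 60 min) served as stability controls. Reactions were stopped at 0, 5, 15, 30 and 60 min with ice-cold acetonitrile containing internal standard, then centrifuged. Parent loss was tracked by LC-MS/MS.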

Cytochrome P450 = Cytochrome P450 (Homo sapiens, UniProt P04798+P05177+P05181+P08684+P10632+P10635+P11509+P11712+P13584+P20813+P20815+P20853+P24462+P24903+P33260+P33261+P51589+P78329+P98187+Q02928+Q08477+Q16678+Q16696+Q5TCH4+Q6VVX0+Q7Z449+Q8TAV3+Q96SQ9+Q9HB55); test: Stability in human liver microsomes assessed as CYP450-mediated drug degradation by measuring proportion of compound metabolised at 1 uM up to 60 mins in presence of NADPH by LC-MS/MS analysis; assay type: ADME; settings: read-out: Drug degradation; summary of the method: as §2
[5] = Half life in human liver microsomes at 1 uM up to 60 mins in presence of NADPH by LC-MS/MS analysis; assay type: ADME, Microsome; summary of the method: as §2
[6] = Intrinsic clearance in mouse liver microsomes at 1 uM up to 60 mins in presence of NADPH by LC-MS/MS analysis; assay type: ADME, Microsome; settings: 1 h; summary of the method: as §2
[7] = Intrinsic clearance in rat liver microsomes at 1 uM up to 60 mins in presence of NADPH by LC-MS/MS analysis; assay type: ADME, Microsome; settings: 1 h; summary of the method: as §2
[8] = Protein binding in mouse plasma assessed as unbound fraction at 10 uM after 6 hrs by LC-MS/MS analysis; assay type: ADME, cell-free
Summary of the method: (§3)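 Equilibrium dialysis: plasma with compound at 10 μM final on one side, 100 mM sodium phosphate pH 7.4 on the other. Equilibrated at 37 ± 1 °C for 6 h with shaking at 500 rpm. Both sides were sampled, proteins precipitated with organic solvent, and supernatants analysed by LC-MS/MS.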

[9] = Protein binding in mouse plasma assessed as bound fraction at 10 uM after 6 hrs by LC-MS/MS analysis; assay type: ADME, cell-free; settings: read-out: PPB (converted); summary of the method: as §3
[10] = Drug recovery in rat plasma at 10 uM after 6 hrs by LC-MS/MS analysis; assay type: ADME, cell-free; settings: read-out: Drug recovery; summary of the method: as §3
Rattus norvegicus = test: Antidiabetic activity against STZ-induced type 1 diabetic Sprague-Dawley rat model assessed as decrease in fasting blood glucose level at 60 mg/kg, po administered once daily for 28 days; assay type: functional, organism-based; settings: time 28.0 day
Summary of the method: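 Male Sprague-Dawley rats (250–320 g, 8–10 weeks) were given STZ 70 mg/kg ip once in 0.1 mmol/L citrate buffer, pH 4.5. Rats with random glucose >125 mg/dl at 4 days were counted diabetic. Dosing was 60 mg/kg in 0.5% saline by gavage once daily for 4 weeks, n=6 per group. After a 6 h fast, tail blood glucose was read by glucometer. Data are mean ± SD; 2-way ANOVA.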

[11] = Toxicity in STZ-treated diabetic Sprague-Dawley rat model assessed as decrease in body weight at 60 mg/kg, po administered once daily for 28 days; assay type: organism-based; settings: in vivo, 672 h, time 28 day
Summary of the method: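 Male Sprague-Dawley rats (250–320 g, 8–10 weeks) were made diabetic with a single STZ dose (70 mg/kg ip in 0.1 mmol/L citrate buffer, pH 4.5). Random glucose above 125 mg/dl defined diabetes. Dosing was 60 mg/kg in 0.5% saline by gastric gavage once daily for 4 weeks, n=6 per group, with vehicle controls. Body weight was recorded before and after treatment; mean ± SD, 2-way ANOVA.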

IC50 (Alpha-mannosidase): 41.2 µM
Ki [1]: 29.9 µM
Activity (Saccharomyces cerevisiae [2]): 6.6%
Activity (Saccharomyces cerevisiae [3]): 58.9%
metabolised at 1 h, 1 µM [4]: 95.2%
metabolised at 1 h, 1 µM (Cytochrome P450): 96.3%
half-life at 1 µM [5]: 13 min
CLint [6]: 74.1 µL/min/mg
CLint [7]: 54.4 µL/min/mg
fraction unbound at 6 h, 10 µM [8]: 0.0899
fraction unbound at 6 h, 10 µM [9]: 0.0899
remaining at 6 h, 10 µM [10]: 1.95%
Structure (SMILES): CCOC(=O)c1ccc(-n2c(/C=C3\OC(=O)c4c3cc(C)[nH]c4=O)ccc2CO)cc1
Activity (Rattus norvegicus): Active
Activity [11]: Non-Toxic
